Measured values reported in ChEMBL document CHEMBL4406794, “N-(7-Cyano-6-(4-fluoro-3-(2-(3-(trifluoromethyl)phenyl)acetamido)phenoxy)benzo[d]thiazol-2-yl)cyclopropanecarboxamide (TAK-632) Analogues as Novel Necroptosis Inhibitors by Targeting Receptor-Interacting Protein Kinase 3 (RIPK3): Synthesis, Structure-Activity Relationships, and in Vivo Efficacy” (J Med Chem, 2019).
Calls of active or inactive are those of the source. The calls are words filed in the database; no cut-off is given here.

Tests used:
[1] = tested on: HT-29; assay: Anti-necroptotic activity in human HT-29 cells assessed as inhibition of […]/SM-164/Z-VAD-fmk-induced necroptosis measured after 16 hrs by celltiter-glo luminescent cell viability assay; conditions: HT-29, 16 h
[2] = Cytotoxicity against human HT-29 cells measured after 12 hrs by CellTiter-Glo Luminescent assay; assay type: cell-based
[3] = molecular target: Receptor-interacting serine/threonine-protein kinase 3 (Homo sapiens, UniProt Q9Y572); assay: Binding affinity to wild-type human partial length RIPK3 (M1 to Q307 residues) expressed in bacterial expression system after 1 hr by quantitative PCR based KINOMEscan assay
Method in brief: (§1)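 KINOMEscan competition binding. Bound kinase eluted with 0.5 μM nonbiotinylated ligand for 30 min and quantified by qPCR. Duplicates averaged.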

[4] = molecular target: T1, Receptor-interacting serine/threonine-protein kinase 1 (Homo sapiens, UniProt Q13546); assay: Binding affinity to wild-type human partial length RIPK1 (M1 to K305 residues) expressed in bacterial expression system after 1 hr by quantitative PCR based KINOMEscan assay
T1 sequence (Q13546 whole entry): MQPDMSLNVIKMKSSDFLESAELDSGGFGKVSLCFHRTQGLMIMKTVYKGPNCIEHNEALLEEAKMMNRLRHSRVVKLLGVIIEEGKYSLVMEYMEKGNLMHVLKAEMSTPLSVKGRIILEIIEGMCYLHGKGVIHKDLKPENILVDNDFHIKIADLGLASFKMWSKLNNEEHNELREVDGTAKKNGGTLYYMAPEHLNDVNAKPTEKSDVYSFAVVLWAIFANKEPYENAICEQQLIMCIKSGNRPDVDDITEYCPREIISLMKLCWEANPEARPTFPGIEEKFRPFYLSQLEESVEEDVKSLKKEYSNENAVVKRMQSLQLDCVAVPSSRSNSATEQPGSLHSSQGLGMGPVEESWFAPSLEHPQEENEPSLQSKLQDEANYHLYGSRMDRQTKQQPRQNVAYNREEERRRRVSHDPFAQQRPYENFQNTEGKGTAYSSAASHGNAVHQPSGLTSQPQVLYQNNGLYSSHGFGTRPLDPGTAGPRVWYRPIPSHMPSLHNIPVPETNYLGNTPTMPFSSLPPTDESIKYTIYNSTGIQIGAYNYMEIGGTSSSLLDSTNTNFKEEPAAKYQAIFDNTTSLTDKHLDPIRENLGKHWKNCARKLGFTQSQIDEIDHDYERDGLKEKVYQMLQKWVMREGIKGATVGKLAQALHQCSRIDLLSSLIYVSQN
Method in brief: as §1

[5] = species on record: Homo sapiens; assay: Selectivity ratio of Kd for human partial length RIPK1 (M1 to K305 residues) expressed in bacterial expression system to Kd for wild-type human partial length RIPK3 (M1 to Q307 residues) expressed in bacterial expression system
[6] = tested on: Mus musculus; assay: (§2) Protection against TNFalpha/Z-VAD-fmk-induced C57BL/6J mouse model of systemic inflammatory response syndrome assessed as increase in body temperature at 5 to 50 mg/kg, po administered via gavage 2 hrs prior to Z-VAD-fmk addition for 15 mins followed by TNFalpha stimulation for 1 hr and subsequent Z-VAD-fmk addition meaured up to 50 hrs post TNFalpha stimulation by electric thermometer; assay type: functional, organism-based
Method in brief: (§3)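 Female C57BL/6 mice, fasted overnight, n=10 per group. Compound given by oral gavage at 5, 25 or 50 mg/kg 2 h before TNF. z-VAD-fmk 180 µg i.p., then 15 min later mTNF-α 400 µg/kg i.v. in endotoxin-free PBS, then a further 70 µg z-VAD-fmk i.p. 1 h later. Body temperature and survival followed, compared with vehicle by one-way ANOVA.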

[7] = tested on: Mus musculus; assay: as §2, with “syndrome” for “syndrome assessed as increase in body temperature”, “100” for “5 to 50”, “relative to control” for “by electric thermometer”; assay type: functional
[8] = tested on: Mus musculus; assay: as §2, with “mouse survial” for “body temperature”, “stimulation” for “stimulation by electric thermometer”; assay type: functional, organism-based
Method in brief: as §3

[9] = tested on: Mus musculus; assay: as §2, with “syndrome” for “syndrome assessed as increase in body temperature”, “25” for “5 to 50”, “relative to control” for “by electric thermometer”; assay type: functional
Method in brief: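 Overnight-fasted C57BL/6 female mice, n=10 per group. Test compound was given by oral gavage 2 h before mTNF-α. z-VAD-fmk (180 µg) was injected ip, then 15 min later mTNF-α in endotoxin-free PBS was injected iv (400 µg/kg). A second z-VAD-fmk dose (70 µg) was given ip 1 h after TNF. Body temperature and survival were followed against vehicle. One-way ANOVA was used.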

Sequence of Receptor-interacting serine/threonine-protein kinase 3 (Q9Y572 whole entry, the tested form may be a part): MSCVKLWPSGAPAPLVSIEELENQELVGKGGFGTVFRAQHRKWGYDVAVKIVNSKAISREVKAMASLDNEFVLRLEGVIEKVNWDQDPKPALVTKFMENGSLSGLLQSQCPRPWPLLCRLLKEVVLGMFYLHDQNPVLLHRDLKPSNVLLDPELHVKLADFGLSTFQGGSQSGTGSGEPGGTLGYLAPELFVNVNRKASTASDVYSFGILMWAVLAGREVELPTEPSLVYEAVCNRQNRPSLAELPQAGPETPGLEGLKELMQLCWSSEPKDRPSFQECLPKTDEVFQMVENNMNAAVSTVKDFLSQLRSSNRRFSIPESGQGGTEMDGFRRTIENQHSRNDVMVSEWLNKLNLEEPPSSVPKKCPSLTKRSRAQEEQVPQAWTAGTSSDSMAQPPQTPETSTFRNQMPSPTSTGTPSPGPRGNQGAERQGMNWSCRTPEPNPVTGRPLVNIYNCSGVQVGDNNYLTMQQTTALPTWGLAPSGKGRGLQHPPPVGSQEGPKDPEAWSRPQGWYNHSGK

Structure (SMILES) | EC50 [1] | CC50 at 12 h [2] | Kd [3] | Kd [4] | other results
N#Cc1c(Oc2ccc(F)c(NC(=O)Cc3cccc(C(F)(F)F)c3)c2)ccc2nc(NC(=O)OCc3ccccc3)sc12 | > 20 µM |  |  |  | 
Cc1cccc(CC(=O)Nc2cc(Oc3ccc4nc(NC(=O)C5CC5)sc4c3)ccc2F)c1 | 0.38 µM | > 50 µM | 0.033 µM | 0.32 µM | 
CC(=O)c1cccc(NC(=O)Nc2cc(Oc3ccc4nc(NC(=O)C5CC5)sc4c3)ccc2F)c1 | 1 µM | > 50 µM | 0.053 µM | > 5 µM | Ratio [5]: > 94.3
O=C(Cc1ccccn1)Nc1cc(Oc2ccc3nc(NC(=O)C4CC4)sc3c2)ccc1F | 8.3 µM |  |  |  | 
Cc1cccc(NC(=O)Nc2cc(Oc3ccc4nc(NC(=O)C5CC5)sc4c3)ccc2F)c1 | 0.58 µM | > 50 µM | 0.093 µM | 2.2 µM | Ratio [5]: 23.6
N#Cc1c(Oc2ccc(F)c(NC(=O)Cc3ccc([N+](=O)[O-])cc3)c2)ccc2nc(NC(=O)C3CC3)sc12 | > 20 µM |  |  |  | 
CCCCCCCCC(=O)Nc1nc2ccc(Oc3ccc(F)c(NC(=O)Cc4cccc(C(F)(F)F)c4)c3)c(C#N)c2s1 | > 20 µM |  |  |  | 
N#Cc1c(Oc2ccc(F)c(NC(=O)c3cccc(C(F)(F)F)c3)c2)ccc2nc(NC(=O)C3CC3)sc12 | > 20 µM |  |  |  | 
Cn1cc(CC(=O)Nc2cc(Oc3ccc4nc(NC(=O)C5CC5)sc4c3)ccc2F)c2ccccc21 | 3.81 µM | > 50 µM | 1.4 µM | 4.8 µM | 
O=C(Cc1cccc(C(F)(F)F)c1F)Nc1cc(Oc2ccc3nc(NC(=O)C4CC4)sc3c2)ccc1F | 0.49 µM | > 50 µM | 0.099 µM | 0.51 µM | 
N#Cc1c(Oc2ccc(F)c(NC(=O)Cc3cccc(F)c3)c2)ccc2nc(NC(=O)C3CC3)sc12 | > 20 µM |  |  |  | 
O=C(Cc1cccc([N+](=O)[O-])c1)Nc1cc(Oc2ccc3nc(NC(=O)C4CC4)sc3c2)ccc1F | 0.61 µM | > 50 µM | 0.11 µM | 0.77 µM | 
CCOC(=O)c1cccc(NC(=O)Nc2cc(Oc3ccc4nc(NC(=O)C5CC5)sc4c3)ccc2F)c1 | 7.74 µM | > 50 µM | 0.072 µM | > 5 µM | Ratio [5]: > 69.4
COc1cccc(CC(=O)Nc2cc(Oc3ccc4nc(NC(=O)C5CC5)sc4c3)ccc2F)c1 | 0.33 µM | > 50 µM | 0.055 µM | 0.24 µM | 
N#Cc1c(Oc2ccc(F)c(NC(=O)Cc3cccc(C(F)(F)F)c3)c2)ccc2nc(NC(=O)c3ccccc3)sc12 | > 20 µM |  |  |  | 
N#Cc1cccc(CC(=O)Nc2cc(Oc3ccc4nc(NC(=O)C5CC5)sc4c3)ccc2F)c1 | 1.29 µM | > 50 µM | 0.12 µM | 0.78 µM | 
O=C(Cc1ccccc1C(F)(F)F)Nc1cc(Oc2ccc3nc(NC(=O)C4CC4)sc3c2)ccc1F | 11.3 µM |  |  |  | 
O=C(CCc1cccc(C(F)(F)F)c1)Nc1cc(Oc2ccc3nc(NC(=O)C4CC4)sc3c2)ccc1F | 0.65 µM | > 50 µM | 0.79 µM | 0.51 µM | 

Structure (SMILES) | EC50 [1] | CC50 at 12 h [2] | Kd [3] | Kd [4] | other results
N#Cc1c(Oc2ccc(F)c(NC(=O)Cc3cccc(C(F)(F)F)c3F)c2)ccc2nc(NC(=O)C3CC3)sc12 | 2.03 µM |  |  |  | 
O=C(Cc1cccc(C(F)(F)F)n1)Nc1cc(Oc2ccc3nc(NC(=O)C4CC4)sc3c2)ccc1F | 0.32 µM | > 50 µM | 0.28 µM | 0.22 µM | 
O=C(Cc1cccc(O)c1)Nc1cc(Oc2ccc3nc(NC(=O)C4CC4)sc3c2)ccc1F | > 20 µM |  |  |  | 
COc1cccc(NC(=O)Nc2cc(Oc3ccc4nc(NC(=O)C5CC5)sc4c3)ccc2F)c1 | 1.37 µM | > 50 µM | 0.069 µM | 3.6 µM | Ratio [5]: 52.1
O=C(Cc1cccc(OC(F)(F)F)c1)Nc1cc(Oc2ccc3nc(NC(=O)C4CC4)sc3c2)ccc1F | 0.06 µM | > 50 µM | 0.12 µM | 0.049 µM | 
O=C(Cc1cccc(C(F)(F)F)c1Cl)Nc1cc(Oc2ccc3nc(NC(=O)C4CC4)sc3c2)ccc1F | > 20 µM |  |  |  | 
O=C(Cc1cc(C(F)(F)F)cc(C(F)(F)F)c1)Nc1cc(Oc2ccc3nc(NC(=O)C4CC4)sc3c2)ccc1F | 9.7 µM | > 50 µM |  |  | 
O=C(Nc1nc2ccc(Oc3ccc(F)c(NCc4cccc(C(F)(F)F)c4)c3)cc2s1)C1CC1 | > 20 µM |  |  |  | 
N#Cc1c(Oc2ccc(F)c(NC(=O)Cc3cccc(C(F)(F)F)c3)c2)ccc2nc(NC(=O)C3CC3)sc12 |  | > 50 µM |  | 0.48 µM | Activity [6]: Active; Activity [7]: 70%; Activity [8]: Active; Activity [9]: 20%
CCC(=O)Nc1nc2ccc(Oc3ccc(F)c(NC(=O)Cc4cccc(C(F)(F)F)c4)c3)c(C#N)c2s1 | > 20 µM |  |  |  | 
N#Cc1c(Oc2ccc(F)c(NC(=O)Cc3ccccc3)c2)ccc2nc(NC(=O)C3CC3)sc12 | > 20 µM |  |  |  | 
O=C(Cc1ccc(F)c(C(F)(F)F)c1)Nc1cc(Oc2ccc3nc(NC(=O)C4CC4)sc3c2)ccc1F | 0.4 µM | > 50 µM | 0.13 µM | 0.59 µM | 
O=C(Cc1ccc2c(c1)OCO2)Nc1cc(Oc2ccc3nc(NC(=O)C4CC4)sc3c2)ccc1F | 2.32 µM | > 50 µM | 0.081 µM | 1.1 µM | Ratio [5]: 13
O=C(Nc1nc2ccc(Oc3ccc(F)c(NS(=O)(=O)c4cccc(C(F)(F)F)c4)c3)cc2s1)C1CC1 | > 20 µM |  |  |  | 
O=C(Nc1nc2ccc(Oc3ccc(F)c(NCc4ccc5c(c4)OCO5)c3)cc2s1)C1CC1 | > 20 µM |  |  |  | 
O=C(Nc1nc2ccc(Oc3ccc(F)c(NC(=O)C4(c5cccc(C(F)(F)F)c5)CC4)c3)cc2s1)C1CC1 | > 20 µM | > 50 µM |  |  | 
O=C(Cc1cccc(C(F)(F)F)c1)Nc1cc(Oc2ccc3nc(NC(=O)C4CC4)sc3c2)ccc1F |  |  |  |  | Activity [6]: Active; Activity [8]: Active
Cc1ccc(CC(=O)Nc2cc(Oc3ccc4nc(NC(=O)C5CC5)sc4c3)ccc2F)cc1C | 1.67 µM | > 50 µM | 0.072 µM | 1.2 µM | 
